ChEMBL document CHEMBL1240345 (Nat Chem Biol, 2009)
Activity calls are given as the source filed them. No cut-off for these calls is given here.

Columns and labels:
[1] = target: T1, Dual specificity protein phosphatase 6 (Homo sapiens) (UniProt Q16828); assay: Inhibition of Myc-tagged human Dusp6 expressed in TPA-induced human HeLa cells assessed as decrease in dephosphorylation of pERK measured at 100 uM by immunostaining; type: cell-based
T1 sequence (whole entry): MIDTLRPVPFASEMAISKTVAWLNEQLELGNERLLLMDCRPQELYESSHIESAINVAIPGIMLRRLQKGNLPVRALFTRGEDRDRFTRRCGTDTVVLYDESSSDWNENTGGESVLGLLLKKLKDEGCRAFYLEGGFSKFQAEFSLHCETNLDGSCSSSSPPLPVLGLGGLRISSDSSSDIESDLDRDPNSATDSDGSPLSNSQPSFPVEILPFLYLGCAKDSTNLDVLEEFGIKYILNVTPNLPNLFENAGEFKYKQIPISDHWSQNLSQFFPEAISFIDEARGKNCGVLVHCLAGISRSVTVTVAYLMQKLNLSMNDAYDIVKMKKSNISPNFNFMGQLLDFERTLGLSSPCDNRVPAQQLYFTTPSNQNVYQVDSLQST

[2] = target: T2, Dual specificity protein phosphatase 1 (Homo sapiens) (UniProt P28562); assay: Inhibition of Myc-tagged human Dusp1 expressed in TPA-induced human HeLa cells assessed as decrease in dephosphorylation of pERK measured at 100 uM by immunostaining; type: cell-based
T2 sequence (whole entry): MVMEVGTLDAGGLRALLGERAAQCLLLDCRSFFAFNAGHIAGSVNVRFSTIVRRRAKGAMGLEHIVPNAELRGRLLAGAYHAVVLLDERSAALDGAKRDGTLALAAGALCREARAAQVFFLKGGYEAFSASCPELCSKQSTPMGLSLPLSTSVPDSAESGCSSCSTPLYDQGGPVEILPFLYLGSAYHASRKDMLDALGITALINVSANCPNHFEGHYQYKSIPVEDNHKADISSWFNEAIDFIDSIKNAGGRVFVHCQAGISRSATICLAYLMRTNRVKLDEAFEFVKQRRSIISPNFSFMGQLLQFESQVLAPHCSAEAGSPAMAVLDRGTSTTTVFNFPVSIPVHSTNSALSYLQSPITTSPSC

Danio rerio [3] = species: Danio rerio; assay: Induction of cardiac tissue expansion in larval stage Tg(dusp:EGFP)pt6 zebrafish embryo after 8 hrs; type: functional, tissue-based
[4] = target: T1, Dual specificity protein phosphatase 6 (Homo sapiens); assay: Inhibition of Dusp6 in Tg(dusp:EGFP)pt6 zebrafish assessed as increase in FGF-signaling mediated d2EGFP fluorescence at 10 uM after 2 hrs
How it was run: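 Tg(dusp6:EGFP)pt6 embryos from natural crosses were raised at 28.5°C to 24 hpf, then placed five per well in E3. Compound was added at 10 μM in 0.5% DMSO, with 0.5% DMSO as vehicle control. d2EGFP intensity was scored visually against vehicle-treated embryos. Assays were run three times, and at least four of five embryos had to share the phenotype.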

[5] = target: T1, Dual specificity protein phosphatase 6 (Homo sapiens); assay: Inhibition of Dusp6 in 1-somite stage Tg(dusp:EGFP)pt6 zebrafish assessed as increase in dusp6 FGF target gene expression in mid-hindbrain boundary at 10 uM by RT-PCR
[6] = target: T1, Dual specificity protein phosphatase 6 (Homo sapiens); assay: Inhibition of Dusp6 in 1-somite stage Tg(dusp:EGFP)pt6 zebrafish assessed as increase in dusp6 FGF target gene expression in rhombomere 4 at 10 uM by RT-PCR
[7] = target: T1, Dual specificity protein phosphatase 6 (Homo sapiens); assay: Inhibition of Dusp6 in 1-somite stage Tg(dusp:EGFP)pt6 zebrafish assessed as increase in dusp6 FGF target gene expression in tailbud at 10 uM by RT-PCR
[8] = target: T1, Dual specificity protein phosphatase 6 (Homo sapiens); assay: Inhibition of Dusp6 in 10-somite stage Tg(dusp:EGFP)pt6 zebrafish assessed as increase in dusp6 FGF target gene expression in mid-hindbrain boundary at 10 uM by RT-PCR
[9] = target: T1, Dual specificity protein phosphatase 6 (Homo sapiens); assay: Inhibition of Dusp6 in 10-somite stage Tg(dusp:EGFP)pt6 zebrafish assessed as increase in dusp6 FGF target gene expression in rhombomere 4 at 10 uM by RT-PCR
[10] = target: T1, Dual specificity protein phosphatase 6 (Homo sapiens); assay: Inhibition of Dusp6 in 10-somite stage Tg(dusp:EGFP)pt6 zebrafish assessed as increase in dusp6 FGF target gene expression in tailbud at 10 uM by RT-PCR
[11] = target: T1, Dual specificity protein phosphatase 6 (Homo sapiens); assay: Inhibition of Dusp6 in Tg(dusp:EGFP)pt6 zebrafish assessed as increase in engrailed 2b in prospective mid-hindbrain boundary at 10 uM by RT-PCR
[12] = target: T1, Dual specificity protein phosphatase 6 (Homo sapiens); assay: Inhibition of Dusp6 in Tg(dusp:EGFP)pt6 zebrafish assessed as increase in il17rd gene expression at 10 uM by RT-PCR
[13] = target: T1, Dual specificity protein phosphatase 6 (Homo sapiens); assay: Inhibition of Dusp6 in Tg(dusp:EGFP)pt6 zebrafish assessed as increase in spry4 gene expression at 10 uM by RT-PCR
[14] = target: T1, Dual specificity protein phosphatase 6 (Homo sapiens); assay: Inhibition of […] in Tg(dusp:EGFP);ace mutant zebrafish assessed as increase in FGF-signaling mediated d2EGFP fluorescence in mid-hindbrain boundary at 10 uM after 2 hrs
[15] = target: T1, Dual specificity protein phosphatase 6 (Homo sapiens); assay: Inhibition of Dusp6 in 1-cell stage Tg(dusp:EGFP)pt6 zebrafish embryos injected with XFD mRNA assessed as sef gene expression restoring at 5 uM
How it was run: (§1)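 Embryos were injected at the 1-2 cell stage with 500 pg of spry4 or XFD mRNA. They were exposed to 5 μM compound at the 1000-cell stage and fixed at shield stage. sef expression was then assessed by in situ hybridization.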

[16] = target: T1, Dual specificity protein phosphatase 6 (Homo sapiens); assay: Inhibition of Dusp6 in 1-cell stage Tg(dusp:EGFP)pt6 zebrafish embryos injected with spry4 mRNA assessed as sef gene expression restoring at 5 uM; how it was run: as §1
[17] = target: T3, Dual specificity protein phosphatase 6 (Homo sapiens, UniProt Q16828); assay: Inhibition of Myc-tagged human Dusp6 expressed in TPA-induced human HeLa cells assessed as decrease in dephosphorylation of pERK measured by immunostaining; type: cell-based
T3 sequence (Q16828 whole entry): T1 sequence (whole entry)
How it was run: (§2)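 HeLa cells (2,000 per collagen-coated well; DMEM, 10% FBS, 37°C, 5% CO2) were transfected with human c-Myc-Dusp1 or c-Myc-Dusp6. After 20 h, quadruplicate wells received ten two-fold concentrations of compound for 15 min, then TPA (500 ng/ml) for 15 min. Cells were fixed and immunostained for pERK and c-Myc, and 1000 Myc-gated cells were imaged. pERK restoration was expressed as Kolmogorov-Smirnov values normalized to vehicle-treated transfected wells. Six independent experiments were run.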

[18] = target: T4, Dual specificity protein phosphatase 1 (Homo sapiens, UniProt P28562); assay: Inhibition of Myc-tagged human Dusp1 expressed in TPA-induced human HeLa cells assessed as decrease in dephosphorylation of pERK measured by immunostaining; type: cell-based; how it was run: as §2
T4 sequence (P28562 whole entry): T2 sequence (whole entry)

[19] = target: T5, Dual specificity protein phosphatase 5 (Homo sapiens) (UniProt Q16690); assay: Inhibition of Dusp5
T5 sequence (whole entry): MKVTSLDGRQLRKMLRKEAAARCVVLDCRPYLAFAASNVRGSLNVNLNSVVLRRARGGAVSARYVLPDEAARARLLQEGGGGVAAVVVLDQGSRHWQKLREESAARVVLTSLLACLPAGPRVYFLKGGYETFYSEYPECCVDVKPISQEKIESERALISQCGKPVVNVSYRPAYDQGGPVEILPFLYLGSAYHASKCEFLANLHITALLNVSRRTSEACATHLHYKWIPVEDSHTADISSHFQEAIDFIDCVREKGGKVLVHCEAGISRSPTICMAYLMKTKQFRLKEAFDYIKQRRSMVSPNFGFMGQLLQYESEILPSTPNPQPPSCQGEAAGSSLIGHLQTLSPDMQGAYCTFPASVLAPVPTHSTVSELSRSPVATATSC

[20] = target: T6, M-phase inducer phosphatase 2 (Homo sapiens, UniProt P30305); assay: Inhibition of Cdc25B
T6 sequence (P30305 whole entry): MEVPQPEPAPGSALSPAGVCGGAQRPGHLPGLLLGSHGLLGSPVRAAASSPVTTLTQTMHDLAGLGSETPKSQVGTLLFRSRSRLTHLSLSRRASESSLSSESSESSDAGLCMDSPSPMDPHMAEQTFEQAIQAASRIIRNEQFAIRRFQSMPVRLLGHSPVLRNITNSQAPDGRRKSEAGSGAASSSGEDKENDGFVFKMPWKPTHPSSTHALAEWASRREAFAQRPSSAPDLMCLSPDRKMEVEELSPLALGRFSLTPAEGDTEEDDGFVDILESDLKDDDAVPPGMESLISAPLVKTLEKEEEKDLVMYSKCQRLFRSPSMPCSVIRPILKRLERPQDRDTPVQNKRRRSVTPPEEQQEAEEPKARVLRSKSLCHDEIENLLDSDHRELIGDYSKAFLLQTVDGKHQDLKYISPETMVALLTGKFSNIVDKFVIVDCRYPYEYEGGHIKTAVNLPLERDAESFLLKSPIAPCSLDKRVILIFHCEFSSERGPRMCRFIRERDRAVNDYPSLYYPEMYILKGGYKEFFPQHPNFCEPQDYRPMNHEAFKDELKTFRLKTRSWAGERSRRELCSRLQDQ

[21] = target: T7, Tyrosine-protein phosphatase non-receptor type 1 (Homo sapiens, UniProt P18031); assay: Inhibition of PTP1B
T7 sequence (P18031 whole entry): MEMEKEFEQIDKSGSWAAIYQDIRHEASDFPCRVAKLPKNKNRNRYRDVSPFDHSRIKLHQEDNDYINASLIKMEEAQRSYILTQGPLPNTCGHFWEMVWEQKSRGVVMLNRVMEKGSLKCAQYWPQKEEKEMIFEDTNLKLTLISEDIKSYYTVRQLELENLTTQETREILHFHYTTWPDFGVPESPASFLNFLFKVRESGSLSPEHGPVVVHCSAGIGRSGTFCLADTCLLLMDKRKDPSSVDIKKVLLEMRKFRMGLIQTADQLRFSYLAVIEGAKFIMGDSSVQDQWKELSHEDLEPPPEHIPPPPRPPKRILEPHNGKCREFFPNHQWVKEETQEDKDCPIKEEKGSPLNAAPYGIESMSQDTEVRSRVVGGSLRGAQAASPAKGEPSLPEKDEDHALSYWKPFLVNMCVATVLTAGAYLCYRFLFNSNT

[22] = target: Dual specificity protein phosphatase 3 (Homo sapiens, UniProt P51452); assay: Inhibition of Dusp3/VHR
[23] = target: T1, Dual specificity protein phosphatase 6 (Homo sapiens); assay: Inhibition of Dusp6 basal phosphatase activity using 3-o-methylfluoro-rescein phosphate substrate
How it was run: (§3)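 Recombinant Dusp6 activity was followed as dephosphorylation of the small-molecule substrate 3-O-methylfluorescein phosphate, with or without ERK2 present to stimulate catalysis.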

[24] = target: T1, Dual specificity protein phosphatase 6 (Homo sapiens); assay: Inhibition of Dusp6 basal phosphatase activity using 3-o-methylfluoro-rescein phosphate substrate in presence of ERK protein; conditions: concentration not given here; how it was run: as §3
[25] = target: T1, Dual specificity protein phosphatase 6 (Homo sapiens); assay: Inhibition of Dusp6 basal phosphatase activity using 3-o-methylfluoro-rescein phosphate substrate at 10:1 enzyme to ERK protein ration; conditions: concentration not given here
Danio rerio [26] = species: Danio rerio; assay: Inhibition of dusp4 gene expression in Tg(dusp:EGFP)pt6 zebrafish embryos; type: functional; conditions: Embryo
Danio rerio [27] = species: Danio rerio; assay: Inhibition of dusp1 gene expression in Tg(dusp:EGFP)pt6 zebrafish embryos; type: functional; conditions: Embryo
Danio rerio [28] = species: Danio rerio; assay: Inhibition of dusp7 gene expression in Tg(dusp:EGFP)pt6 zebrafish embryos; type: functional; conditions: Embryo
Danio rerio [29] = species: Danio rerio; assay: Inhibition of dusp5 gene expression in Tg(dusp:EGFP)pt6 zebrafish embryos; type: functional; conditions: Embryo
Danio rerio [30] = species: Danio rerio; assay: Inhibition of dusp22a gene expression in Tg(dusp:EGFP)pt6 zebrafish embryos; type: functional; conditions: Embryo
[31] = Increase in transcription factor gata4 gene in Tg(dusp:EGFP)pt6 zebrafish embryo anterior lateral plate mesoderm; type: functional, Danio rerio
[32] = Increase in transcription factor nkx2.5 gene in Tg(dusp:EGFP)pt6 zebrafish embryo anterior lateral plate mesoderm; type: functional, Danio rerio
[33] = target: T1, Dual specificity protein phosphatase 6 (Homo sapiens); assay: Inhibition of Dusp6 in Tg(dusp:EGFP)pt6 zebrafish embryo assessed as reduction in scl gene expression; conditions: concentration not given here
[34] = target: T1, Dual specificity protein phosphatase 6 (Homo sapiens); assay: Inhibition of Dusp6 in Tg(dusp:EGFP)pt6 zebrafish embryo assessed as reduction in etv2 gene expression
Danio rerio [35] = species: Danio rerio; assay: Increase in cardiac hand2 expression in 10-somite stage Tg(dusp:EGFP)pt6 zebrafish embryo; type: functional
Danio rerio [36] = species: Danio rerio; assay: Increase in cardiac myl7 expression in 18-somite stage Tg(dusp:EGFP)pt6 zebrafish embryo
Danio rerio [37] = species: Danio rerio; assay: Increase in cardiac cmlc2 expression in 18-somite stage Tg(dusp:EGFP)pt6 zebrafish embryo

Dual specificity protein phosphatase 3, sequence (P51452 whole entry): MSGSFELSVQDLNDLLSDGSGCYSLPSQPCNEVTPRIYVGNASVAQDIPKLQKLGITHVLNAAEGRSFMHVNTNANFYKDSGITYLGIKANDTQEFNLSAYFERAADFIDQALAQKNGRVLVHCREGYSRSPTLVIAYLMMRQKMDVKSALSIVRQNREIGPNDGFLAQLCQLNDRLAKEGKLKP

## O=C1CC(NC2CCCCC2)c2ccccc21 (stereo not drawn)
[1]
  inhibition: inactive
[2]
  inhibition: inactive

## O=C1/C(=C/c2ccccc2)C(NC2CCCCC2)c2ccccc21 (stereo not drawn)
Danio rerio [3]
  Activity: Active
[4]
  inhibition: Dose-dependent effect
[5]
  inhibition: Active
[6]
  inhibition: Active
[7]
  inhibition: Active
[8]
  inhibition: Active
[9]
  inhibition: Active
[10]
  inhibition: Active
[11]
  inhibition: Active
[12]
  inhibition: Active
[13]
  inhibition: Active
[14]
  inhibition: inactive
[15]
  inhibition: inactive
[16]
  inhibition: inactive
[17]
  IC50: 12.3 µM
[18]
  IC50: 11.5 µM
[1]
  inhibition: Active
[19]
  inhibition: inactive
[20]
  IC50: Not Active
[21]
  IC50: Not Active
[22]
  IC50: Not Active
[23]
  inhibition: inactive
[24]
  inhibition: 57%
[25]
  inhibition: 30%
Danio rerio [26]
  inhibition: Active
Danio rerio [27]
  inhibition: Active
Danio rerio [28]
  inhibition: Active
Danio rerio [29]
  inhibition: Active
Danio rerio [30]
  inhibition: Active
[31]
  Activity: 81%
[32]
  Activity: 91%
[33]
  inhibition: 93%
[34]
  inhibition: Active
Danio rerio [35]
  Activity: 32%
Danio rerio [36]
  Activity: 81%
Danio rerio [37]
  Activity: 81%
